Test results: ChEMBL document CHEMBL3808334, “Synthesis and in vitro evaluation of novel triazine analogues as anticancer agents and their interaction studies with bovine serum albumin” (Eur J Med Chem, 2016)

Tests used:
MDA-MB-435 = experiment: Growth inhibition of human MDA-MB-435 cells incubated for 48 hrs by sulforhodamine B assay; format: functional; conditions: MDA-MB-435, 48 h
Outline: (§1)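 Cells were plated at 5,000–40,000 per well according to doubling time and preincubated 24 h at 37 °C in 5% CO2; time-zero plates were then TCA-fixed. Five concentrations (10-fold or ½-log dilutions, DMSO stock) were incubated 48 h. Cells were TCA-fixed, stained with 0.4% SRB and read at 515 nm. GI50 was taken where [(Ti−Tz)/(C−Tz)]×100 = 50.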

[1] = Growth inhibition of human RPMI8226 cells assessed as cell growth at 10^-5 M incubated for 48 hrs by sulforhodamine B assay; format: functional; conditions: RPMI-8226, 48 h, read-out: Activity
[2] = Growth inhibition of human Hs 578T cells assessed as cell growth at 10^-7 M incubated for 48 hrs by sulforhodamine B assay; format: functional; conditions: read-out: Activity
[3] = Growth inhibition of human HOP92 cells assessed as cell growth at 10^-5 M incubated for 48 hrs by sulforhodamine B assay; format: functional; conditions: HOP-92, 48 h, read-out: Activity
[4] = Growth inhibition of human UACC257 cells assessed as cell growth at 10 uM incubated for 48 hrs by sulforhodamine B assay; format: functional; conditions: UACC-257, 48 h, read-out: Activity
[5] = Growth inhibition of human HCC2998 cells assessed as cell growth at 10^-6 M incubated for 48 hrs by sulforhodamine B assay; format: functional; conditions: HCC 2998, 48 h, read-out: Activity
Outline: (§2)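 Cells seeded at 5,000–40,000/well according to doubling time and preincubated 24 h at 37 °C, 5% CO2. Time-zero plates were TCA-fixed. DMSO concentrate was diluted in medium with 50 µg/ml gentamicin to give five concentrations (10-fold or ½ log steps), then exposed 48 h. Cells were TCA-fixed, stained with 0.4% SRB and read at 515 nm. Percent growth was taken against time-zero and control; GI50, TGI and LC50 derived.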

[6] = Growth inhibition of human RXF393 cells assessed as cell growth at 10^-8 M incubated for 48 hrs by sulforhodamine B assay; format: functional; conditions: RXF 393, 48 h, read-out: Activity
A549 = experiment: Growth inhibition of human A549/ATCC cells incubated for 48 hrs by sulforhodamine B assay; format: functional; conditions: A549, 48 h
Outline: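 Five-dose assay: five concentrations from 10-fold or ½-log serial dilutions. Cells are plated at 5,000–40,000 per well according to doubling time, grown 24 h, then exposed 48 h at 37 °C, 5% CO₂. Fixed with cold 50% TCA (final addition) for 60 min at 4 °C and stained with 0.4% SRB in 1% acetic acid. Bound dye is solubilized in 10 mM Tris base and read at 515 nm. GI₅₀ is where [(Ti−Tz)/(C−Tz)]×100 = 50, with a time-zero plate as Tz.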

ACHN = experiment: Growth inhibition of human ACHN cells assessed as cell growth at 10 uM incubated for 48 hrs by sulforhodamine B assay; format: functional; conditions: read-out: Activity
Outline: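 One-dose screen at 10 µM final. Cells are plated at 5,000–40,000 per well according to doubling time and preincubated 24 h at 37 °C, 5% CO₂. Compound (DMSO stock diluted in medium with 50 µg/ml gentamicin) is then added for 48 h. Growth percent is read by sulforhodamine B staining, absorbance at 515 nm.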

T47D [7] = experiment: Growth inhibition of human T47D cells incubated for 48 hrs by sulforhodamine B assay; format: functional; outline: as §1
[8] = Growth inhibition of human DU145 cells assessed as cell growth at 10^-4 M incubated for 48 hrs by sulforhodamine B assay; format: functional; conditions: DU-145, 48 h, read-out: Activity; outline: as §2
Malme-3M = experiment: Growth inhibition of human MALME-3M cells assessed as cell growth at 10^-7 M incubated for 48 hrs by sulforhodamine B assay; format: functional; conditions: read-out: Activity
[9] = Growth inhibition of human OVCAR8 cells incubated for 48 hrs by sulforhodamine B assay; format: functional; conditions: OVCAR-8, 48 h; outline: as §1
Albumin = Albumin (Bos taurus, UniProt P02769); experiment: Binding affinity to bovine serum albumin assessed as enhancement in emission spectra up to 20 uM by fluorescence spectroscopic analysis relative to control; format: ADME; conditions: cattle, isolated protein
Chain of Albumin (P02769 whole entry): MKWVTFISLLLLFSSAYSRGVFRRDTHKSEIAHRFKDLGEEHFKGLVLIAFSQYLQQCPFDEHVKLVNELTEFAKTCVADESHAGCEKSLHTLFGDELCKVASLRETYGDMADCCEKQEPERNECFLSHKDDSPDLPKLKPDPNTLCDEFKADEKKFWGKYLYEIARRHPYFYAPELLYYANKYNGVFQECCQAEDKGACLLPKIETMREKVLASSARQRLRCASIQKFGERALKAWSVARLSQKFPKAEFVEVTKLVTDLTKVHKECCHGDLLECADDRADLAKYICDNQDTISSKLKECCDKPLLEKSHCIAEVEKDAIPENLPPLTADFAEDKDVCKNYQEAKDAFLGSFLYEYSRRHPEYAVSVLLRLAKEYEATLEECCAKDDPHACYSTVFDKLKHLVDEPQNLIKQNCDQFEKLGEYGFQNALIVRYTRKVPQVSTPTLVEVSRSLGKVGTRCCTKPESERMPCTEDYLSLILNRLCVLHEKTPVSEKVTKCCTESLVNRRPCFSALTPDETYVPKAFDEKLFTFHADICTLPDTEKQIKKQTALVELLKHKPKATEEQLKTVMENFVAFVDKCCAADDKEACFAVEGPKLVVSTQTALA
Outline: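 Fluorescence titration of 10 µM BSA in 0.1 M phosphate buffer pH 7.4 with compound at 0–20 µM, diluted from DMSO stocks. Excitation 280 nm, slit 10 nm, 1 cm quartz cell, 300 K. Changes in the 350 nm Trp emission, new bands near 370–373 nm and isoemissive points are read against BSA alone.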

T47D [10] = experiment: Growth inhibition of human T47D cells assessed as cell growth at 10^-8 M incubated for 48 hrs by sulforhodamine B assay; format: functional; conditions: read-out: Activity
[11] = Growth inhibition of human OVCAR4 cells assessed as cell growth at 10 uM incubated for 48 hrs by sulforhodamine B assay; format: functional; conditions: OVCAR-4, 48 h, read-out: Activity
HT-29 = experiment: Growth inhibition of human HT-29 cells incubated for 48 hrs by sulforhodamine B assay; format: functional; conditions: HT-29, 48 h; outline: as §1
[12] = Growth inhibition of human SKOV3 cells assessed as cell growth at 10 uM incubated for 48 hrs by sulforhodamine B assay; format: functional; conditions: SK-OV-3, 48 h, read-out: Activity
[13] = Growth inhibition of human HCT116 cells assessed as cell growth at 10^-8 M incubated for 48 hrs by sulforhodamine B assay; format: functional; conditions: HCT-116, 48 h, read-out: Activity; outline: as §2
NCI-H460 = experiment: Growth inhibition of human NCI-H460 cells incubated for 48 hrs by sulforhodamine B assay; format: functional; conditions: NCI-H460, 48 h; outline: as §1
[14] = Growth inhibition of human MOLT4 cells assessed as cell growth at 10^-6 M incubated for 48 hrs by sulforhodamine B assay; format: functional; conditions: MOLT-4, 48 h, read-out: Activity
[15] = read-out: LC50 (the source's name)
[16] = read-out: pLC50 (the source's name) (converted)

`Fc1ccc(-c2nc(Nc3ccc(-c4nc5ccccc5[nH]4)cc3)nc(N3CCOCC3)n2)cc1` gave a GI50 (MDA-MB-435; read-out: GI50) of 1940 nM, a TGI (MDA-MB-435; read-out: TGI) of 4.04 µM and a GI50 (MDA-MB-435; read-out: pGI50 (converted)) of 1950 nM. It also gave a TGI (MDA-MB-435; read-out: pTGI (converted)) of 4.07 µM, a growth at 10 µM [1] of -17% and a growth at 0.1 µM [2] of 93%. The growth at 10 µM [3] was -67%, the growth at 10 µM [4] was -27.6% and the growth at 1 µM [5] was 94%. The growth at 0.01 µM [6] was 102%, the GI50 (A549; read-out: GI50) was 3.24 µM and the CC50 (A549; [15]) was greater than 100 µM. The TGI (A549; read-out: TGI) was greater than 100 µM, the GI50 (A549; read-out: pGI50 (converted)) was 3.24 µM and the CC50 (A549; [16]) was greater than 100 µM. The TGI (A549; read-out: pTGI (converted)) was greater than 100 µM, the growth at 10 µM (ACHN) was 9% and the GI50 (T47D [7]; read-out: GI50) was 1880 nM. The TGI (T47D [7]; read-out: TGI) was 4.32 µM, the GI50 (T47D [7]; read-out: pGI50 (converted)) was 1860 nM and the TGI (T47D [7]; read-out: pTGI (converted)) was 4.37 µM. For the same compound, the growth at 100 µM [8] was 8%, the growth at 0.1 µM (Malme-3M) was 95% and the GI50 ([9]; read-out: GI50) was 3.26 µM. For the same compound, the CC50 [9, 15] was greater than 100 µM, the TGI ([9]; read-out: TGI) was 10.8 µM and the GI50 ([9]; read-out: pGI50 (converted)) was 3.24 µM. For the same compound, the CC50 [9, 16] was greater than 100 µM, the TGI ([9]; read-out: pTGI (converted)) was 10.7 µM and the Activity (Albumin) was 71.83%. The growth at 0.01 µM (T47D [10]) was 101%, the growth at 10 µM [11] was 59.8% and the GI50 (HT-29; read-out: GI50) was 2230 nM. The CC50 (HT-29; [15]) was greater than 100 µM, the TGI (HT-29; read-out: TGI) was 5.39 µM and the GI50 (HT-29; read-out: pGI50 (converted)) was 2240 nM. For the same compound, the CC50 (HT-29; [16]) was greater than 100 µM, the TGI (HT-29; read-out: pTGI (converted)) was 5.37 µM and the growth at 10 µM [12] was 19.6%. For the same compound, the growth at 0.01 µM [13] was 90%, the GI50 (NCI-H460; read-out: GI50) was 2480 nM and the CC50 (NCI-H460; [15]) was greater than 100 µM. For the same compound, the TGI (NCI-H460; read-out: TGI) was 6.51 µM, the GI50 (NCI-H460; read-out: pGI50 (converted)) was 2450 nM and the CC50 (NCI-H460; [16]) was greater than 100 µM. It also gave a TGI (NCI-H460; read-out: pTGI (converted)) of 6.46 µM and a growth at 1 µM [14] of 87%.

In the case of `c1ccc2[nH]c(-c3ccc(Nc4nc(N5CCCCC5)nc(N5CCOCC5)n4)cc3)nc2c1`, the GI50 (MDA-MB-435; read-out: GI50) is reported as 2060 nM, the CC50 (MDA-MB-435; [15]) is reported as greater than 100 µM and the TGI (MDA-MB-435; read-out: TGI) is reported as 4.59 µM. The GI50 (MDA-MB-435; read-out: pGI50 (converted)) was 2040 nM, the CC50 (MDA-MB-435; [16]) was greater than 100 µM and the TGI (MDA-MB-435; read-out: pTGI (converted)) was 4.57 µM. The growth at 10 µM [1] was -19%, the growth at 0.1 µM [2] was 94% and the growth at 10 µM [3] was -54%. The growth at 10 µM [4] was -19.3%, the growth at 1 µM [5] was 105% and the growth at 0.01 µM [6] was 96%. It also gave a GI50 (A549; read-out: GI50) of 3.27 µM, a CC50 (A549; [15]) greater than 100 µM and a TGI (A549; read-out: TGI) of 13.2 µM. For the same compound, the GI50 (A549; read-out: pGI50 (converted)) was 3.24 µM, the CC50 (A549; [16]) was greater than 100 µM and the TGI (A549; read-out: pTGI (converted)) was 13.2 µM. It also gave a growth at 10 µM (ACHN) of 22.9%, a GI50 (T47D [7]; read-out: GI50) of 1960 nM and a CC50 (T47D [7]; [15]) greater than 100 µM. It also gave a TGI (T47D [7]; read-out: TGI) of 4.58 µM, a GI50 (T47D [7]; read-out: pGI50 (converted)) of 1950 nM and a CC50 (T47D [7]; [16]) greater than 100 µM. It also gave a TGI (T47D [7]; read-out: pTGI (converted)) of 4.57 µM, a growth at 100 µM [8] of 8% and a growth at 0.1 µM (Malme-3M) of 85%. For the same compound, the GI50 ([9]; read-out: GI50) was 3.24 µM, the CC50 [9, 15] was greater than 100 µM and the TGI ([9]; read-out: TGI) was 14.3 µM. The GI50 ([9]; read-out: pGI50 (converted)) was 3.24 µM, the CC50 [9, 16] was greater than 100 µM and the TGI ([9]; read-out: pTGI (converted)) was 14.1 µM. It also gave an Activity (Albumin) of 49.74%, a growth at 0.01 µM (T47D [10]) of 93% and a growth at 10 µM [11] of 61.2%. For the same compound, the GI50 (HT-29; read-out: GI50) was 2440 nM, the CC50 (HT-29; [15]) was greater than 100 µM and the TGI (HT-29; read-out: TGI) was 5.56 µM. The GI50 (HT-29; read-out: pGI50 (converted)) was 2450 nM, the CC50 (HT-29; [16]) was greater than 100 µM and the TGI (HT-29; read-out: pTGI (converted)) was 5.62 µM. The growth at 10 µM [12] was 22.5%, the growth at 0.01 µM [13] was 100% and the GI50 (NCI-H460; read-out: GI50) was 2440 nM. The CC50 (NCI-H460; [15]) was greater than 100 µM, the TGI (NCI-H460; read-out: TGI) was 6.18 µM and the GI50 (NCI-H460; read-out: pGI50 (converted)) was 2450 nM. For the same compound, the CC50 (NCI-H460; [16]) was greater than 100 µM, the TGI (NCI-H460; read-out: pTGI (converted)) was 6.17 µM and the growth at 1 µM [14] was 97%.
